Measurements: ChEMBL document CHEMBL1765069, “Decahydroquinoline amides as highly selective CB2 agonists: role of selectivity on in vivo efficacy in a rodent model of analgesia” (Bioorg Med Chem Lett, 2011)

Tests used:
[1] = target: T1, Cannabinoid receptor 1 (Homo sapiens, UniProt P21554); assay: Agonist activity at human CB1 receptor expressed in CHOK1 cells assessed as inhibition of forskolin-induced cAMP production treated 15 mins before forskolin challenge measured after 1 hr by HTRF assay; format: functional, cell-based, CHO-K1
T1 sequence (P21554 whole entry): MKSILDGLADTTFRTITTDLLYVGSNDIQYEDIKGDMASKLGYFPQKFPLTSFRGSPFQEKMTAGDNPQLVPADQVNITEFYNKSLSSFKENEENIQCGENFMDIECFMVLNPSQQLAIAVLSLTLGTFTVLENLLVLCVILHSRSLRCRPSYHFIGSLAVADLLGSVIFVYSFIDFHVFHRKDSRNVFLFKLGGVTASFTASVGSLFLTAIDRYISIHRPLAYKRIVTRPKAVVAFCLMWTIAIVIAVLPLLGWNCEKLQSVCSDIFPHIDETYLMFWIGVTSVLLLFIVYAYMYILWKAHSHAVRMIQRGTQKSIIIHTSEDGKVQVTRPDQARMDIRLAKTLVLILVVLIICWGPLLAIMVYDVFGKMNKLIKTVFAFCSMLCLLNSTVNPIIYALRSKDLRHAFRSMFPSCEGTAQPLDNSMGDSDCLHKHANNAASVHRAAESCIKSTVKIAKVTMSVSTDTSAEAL
Summary of the method: (§1)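 CHO-K1 cells (1000 per well) expressing human or rat CB1 or CB2 were preincubated with compound for 15 min at room temperature. Forskolin was then added at its EC70 for 30 min at room temperature. cAMP was detected by HTRF (d2-cAMP plus anti-cAMP cryptate) after a final 1 h incubation at room temperature. Values are reported as IC50 with % Emax.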

[2] = target: T2, Cannabinoid receptor 2 (Homo sapiens, UniProt P34972); assay: Agonist activity at human CB2 receptor expressed in CHOK1 cells assessed as inhibition of forskolin-induced cAMP production treated 15 mins before forskolin challenge measured after 1 hr by HTRF assay; format: functional, cell-based, CHO-K1; summary of the method: as §1
T2 sequence (P34972 whole entry): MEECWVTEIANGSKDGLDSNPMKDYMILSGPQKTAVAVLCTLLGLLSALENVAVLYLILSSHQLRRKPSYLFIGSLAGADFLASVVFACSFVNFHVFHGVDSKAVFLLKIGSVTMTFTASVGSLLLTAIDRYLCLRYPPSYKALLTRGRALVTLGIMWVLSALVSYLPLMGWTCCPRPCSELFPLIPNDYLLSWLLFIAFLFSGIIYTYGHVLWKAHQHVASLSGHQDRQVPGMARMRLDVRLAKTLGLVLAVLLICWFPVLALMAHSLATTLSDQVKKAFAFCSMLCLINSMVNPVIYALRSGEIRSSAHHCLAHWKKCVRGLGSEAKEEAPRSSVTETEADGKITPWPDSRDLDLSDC

[3] = target: T2, Cannabinoid receptor 2; assay: Agonist activity at human CB2 receptor expressed in CHOK1 cells assessed as inhibition of forskolin-induced cAMP production treated 15 mins before forskolin challenge measured after 1 hr by HTRF assay relative to control; format: functional, cell-based; conditions: CHO-K1
Summary of the method: (§2)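 CHO-K1 cells (1000 per well) expressing human or rat CB1 or CB2 were preincubated with compound at room temperature for 15 min. Forskolin at EC70 was then added for a further 30 min at room temperature. cAMP was read by HTRF (d2-cAMP plus anti-cAMP-cryptate, final 1 h at room temperature). IC50 and % Emax were reported.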

[4] = target: T1, Cannabinoid receptor 1; assay: Agonist activity at human CB1 receptor expressed in CHOK1 cells assessed as inhibition of forskolin-induced cAMP production treated 15 mins before forskolin challenge measured after 1 hr by HTRF assay relative to control; format: functional, cell-based; conditions: CHO-K1; summary of the method: as §2
[5] = test system: Cerebrospinal fluid; assay: Drug level in rat complete Freund's adjuvant-induced inflammation model cerebrospinal fluid at 30 mg/kg, sc; format: ADME, organism-based; set-up: dose 30 mg/kg, route subcutaneous; conditions: in vivo, read-out: Drug uptake
Summary of the method: (§3)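 In the rat CFA hyperalgesia experiments, after 30 mpk subcutaneous dosing, compound levels (nM) were measured in plasma, brain homogenate and cerebrospinal fluid.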

[6] = test system: Brain; assay: Drug level in rat complete Freund's adjuvant-induced inflammation model brain at 30 mg/kg, sc; format: ADME, organism-based; set-up: dose 30 mg/kg, route subcutaneous; conditions: in vivo, read-out: Drug uptake; summary of the method: as §3
[7] = test system: Rattus norvegicus; assay: Antiinflammatory activity in rat assessed as inhibition of complete Freund's adjuvant-induced paw withdrawal threshold at 30 mg/kg, sc after 60 mins (reference value: 4.8%); format: functional; conditions: 1 h, route subcutaneous
Summary of the method: (§4)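 Rat complete Freund's adjuvant hyperalgesia model. Compound was given subcutaneously at 10, 30 or 100 mpk. Paw withdrawal threshold was read at the 60 min timepoint and expressed as % reversal.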

[8] = test system: Rattus norvegicus; assay: Antiinflammatory activity in rat assessed as inhibition of complete Freund's adjuvant-induced paw withdrawal threshold at 100 mg/kg, sc after 60 mins (reference value: 4.8%); format: functional; conditions: 1 h, route subcutaneous; summary of the method: as §4
[9] = target: Cannabinoid receptor 1 (Rattus norvegicus, UniProt P20272); assay: Agonist activity at rat CB1 receptor expressed in CHOK1 cells assessed as inhibition of forskolin-induced cAMP production treated 15 mins before forskolin challenge measured after 1 hr by HTRF assay; format: functional, cell-based, CHO-K1; summary of the method: as §1
Chain of Cannabinoid receptor 1 (Rattus norvegicus, UniProt P20272) (P20272 whole entry): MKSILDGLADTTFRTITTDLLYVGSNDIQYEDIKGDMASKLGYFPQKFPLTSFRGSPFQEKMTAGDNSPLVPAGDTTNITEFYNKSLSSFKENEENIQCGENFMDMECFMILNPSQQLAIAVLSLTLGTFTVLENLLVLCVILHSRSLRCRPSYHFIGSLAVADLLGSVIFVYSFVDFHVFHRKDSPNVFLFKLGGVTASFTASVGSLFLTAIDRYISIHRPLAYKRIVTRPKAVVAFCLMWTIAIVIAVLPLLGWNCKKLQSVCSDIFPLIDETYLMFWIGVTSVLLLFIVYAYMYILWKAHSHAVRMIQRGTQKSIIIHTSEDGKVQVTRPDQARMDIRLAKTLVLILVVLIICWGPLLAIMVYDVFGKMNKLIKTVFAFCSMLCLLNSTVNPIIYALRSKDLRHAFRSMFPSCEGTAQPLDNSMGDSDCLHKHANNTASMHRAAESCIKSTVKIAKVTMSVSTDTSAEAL

[10] = target: T3, Cannabinoid receptor 2 (Rattus norvegicus, UniProt Q9QZN9); assay: Agonist activity at rat CB2 receptor expressed in CHOK1 cells assessed as inhibition of forskolin-induced cAMP production treated 15 mins before forskolin challenge measured after 1 hr by HTRF assay; format: functional, cell-based, CHO-K1; summary of the method: as §1
T3 sequence (Q9QZN9 whole entry): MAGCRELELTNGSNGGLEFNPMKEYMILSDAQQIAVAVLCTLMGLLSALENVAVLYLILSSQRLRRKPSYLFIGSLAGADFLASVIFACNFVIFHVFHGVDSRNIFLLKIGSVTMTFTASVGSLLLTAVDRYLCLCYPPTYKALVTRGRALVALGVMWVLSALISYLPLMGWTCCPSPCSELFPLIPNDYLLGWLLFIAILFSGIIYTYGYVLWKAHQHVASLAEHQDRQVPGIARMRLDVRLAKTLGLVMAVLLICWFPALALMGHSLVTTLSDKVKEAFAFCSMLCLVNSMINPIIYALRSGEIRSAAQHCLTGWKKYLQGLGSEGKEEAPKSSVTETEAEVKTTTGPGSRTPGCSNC

[11] = test system: Rattus norvegicus; assay: Antiinflammatory activity in rat assessed as inhibition of complete Freund's adjuvant-induced paw withdrawal threshold at 10 mg/kg, sc after 60 mins (reference value: 4.8%); format: functional; conditions: 1 h, route subcutaneous; summary of the method: as §4
[12] = test system: Plasma; assay: Drug level in rat complete Freund's adjuvant-induced inflammation model plasma at 30 mg/kg, sc; format: ADME, organism-based; set-up: dose 30 mg/kg, route subcutaneous; conditions: in vivo, read-out: Drug uptake; summary of the method: as §3
[13] = test system: Rattus norvegicus; assay: Antiinflammatory activity in rat assessed as inhibition of complete Freund's adjuvant-induced paw withdrawal threshold at 30 mg/kg, sc after 60 mins (reference value: 11%); format: functional; conditions: 1 h, route subcutaneous; summary of the method: as §4
[14] = target: T4, Cannabinoid receptor 2 (Rattus norvegicus) (UniProt Q9QZN9); assay: Agonist activity at rat CB2 receptor expressed in CHOK1 cells assessed as inhibition of forskolin-induced cAMP production treated 15 mins before forskolin challenge measured after 1 hr by HTRF assay relative to control; format: functional, cell-based; conditions: CHO-K1; summary of the method: as §2
T4 sequence (whole entry): T3 sequence (Q9QZN9 whole entry)

[15] = target: Cannabinoid receptor 1 (Rattus norvegicus) (UniProt P20272); assay: Agonist activity at rat CB1 receptor expressed in CHOK1 cells assessed as inhibition of forskolin-induced cAMP production treated 15 mins before forskolin challenge measured after 1 hr by HTRF assay relative to control; format: functional, cell-based; conditions: CHO-K1; summary of the method: as §2
Chain of Cannabinoid receptor 1 (Rattus norvegicus) (P20272 whole entry): as the sequence (P20272 whole entry) above

[16] = species: Rattus norvegicus
[17] = test system: Rattus norvegicus; assay: Antiinflammatory activity in sc dosed rat assessed as inhibition of complete Freund's adjuvant-induced paw withdrawal threshold after 60 mins; format: functional, organism-based; summary of the method: as §4
[18] = Fraction unbound in rat plasma; format: ADME, cell-free
[19] = Distribution coefficient, log P of the compound; format: physicochemical; conditions: octanol/water
[20] = species: Homo sapiens; assay: Selectivity ratio of IC50 for human CB1 receptor to IC50 for human CB2 receptor
[21] = Clearance in rat at 2 mg/kg, iv; format: ADME, organism-based; set-up: dose 2 mg/kg, route intravenous; conditions: in vivo
[22] = Half life in rat at 2 mg/kg, iv; format: ADME, organism-based; set-up: dose 2 mg/kg, route intravenous; conditions: in vivo
[23] = species: Rattus norvegicus; assay: animal or person; conditions: sc, 1 h, read-out: INH

| IC50 [1] | IC50 [2] | Emax [3] | Emax [4] | Ratio IC50 [20] | SMILES | further results |
| --- | --- | --- | --- | --- | --- | --- |
| > 17000 nM | 21 nM | 99% | 46% | – | O=C(c1cc(-c2ccccc2F)[nH]n1)N1CC[C@](O)(c2ccccc2)[C@H]2CCCC[C@H]21 | – |
| 5020 nM | 7.3 nM | – | – | – | Cc1ccc(C(=O)N2CC[C@@](O)(c3ccccc3)[C@@H]3CCCC[C@@H]32)cn1 [listing 1 of 2 here] | concentration [5]: 0.223 µM; concentration [6]: 3.2 µM; inhibition in vivo at 30 mg/kg [7]: 53.6%; inhibition in vivo at 100 mg/kg [8]: 76.4%; IC50 [9]: 1890 nM; IC50 [10]: 6.3 nM; inhibition in vivo at 10 mg/kg [11]: 28.2%; concentration [12]: 4.2 µM |
| > 17000 nM | 16 nM | 101% | 11% | – | CN1CCOC[C@H]1C(=O)N1CC[C@@](O)(c2ccccc2)[C@@H]2CCCC[C@@H]21 | concentration [5]: 1.5 µM; concentration [6]: 9.8 µM; inhibition in vivo at 30 mg/kg [13]: 3.3%; IC50 [9]: > 17000 nM; Emax [14]: 98%; IC50 [10]: 81 nM; Emax [15]: 8%; Papp [16]: 39 ×10⁻⁶ cm/s; concentration [12]: 6.6 µM |
| – | – | 103% | 78% | – | Cc1ccc(C(=O)N2CC[C@@](O)(c3ccccc3)[C@@H]3CCCC[C@@H]32)cn1 [listing 2 of 2 here] | inhibition [17]: Dose-dependent effect; Emax [14]: 119%; Emax [15]: 94%; Papp [16]: 36 ×10⁻⁶ cm/s |
| > 17000 nM | 30 nM | 100% | – | – | CN1CCOCC1C(=O)N1CC[C@@](O)(c2ccccc2)[C@@H]2CCCC[C@@H]21 (mixture of isomers) | fraction unbound [18]: 0.34; logP [19]: 2.28 |
| 4040 nM | 30 nM | 99% | 96% | – | O=C(C1CN(CC(F)(F)F)CCO1)N1CC[C@@](O)(c2ccccc2)[C@@H]2CCCC[C@@H]21 (mixture of isomers) | – |
| 1530 nM | 3.38 nM | 96% | 69% | 452 | O=C(c1cnc2ccccc2c1)N1CC[C@@](O)(c2ccccc2)[C@@H]2CCCC[C@@H]21 (racemic) | – |
| 261 nM | 0.53 nM | 87% | 95% | 492 | O=C(c1ccc2ncccc2c1)N1CC[C@@](O)(c2ccccc2)[C@@H]2CCCC[C@@H]21 (racemic) | – |
| 3440 nM | 5.5 nM | 99% | 69% | 626 | O=C(c1ccc2cnccc2n1)N1CC[C@@](O)(c2ccccc2)[C@@H]2CCCC[C@@H]21 (racemic) | – |
| > 17000 nM | 35 nM | 101% | 53% | > 486 | O=C(c1cccc2[nH]cnc12)N1CC[C@@](O)(c2ccccc2)[C@@H]2CCCC[C@@H]21 (racemic) | – |
| > 17000 nM | 14 nM | – | – | – | Cc1ccc(C(=O)N2CC[C@@](O)(c3ccccc3)[C@@H]3CCCC[C@@H]32)cn1 (racemic) | fraction unbound [18]: 0.15; logP [19]: 2.26 |
| 3440 nM | 156 nM | 98% | 50% | – | O=C(c1cnco1)N1CC[C@@](O)(c2ccccc2)[C@@H]2CCCC[C@@H]21 (racemic) | – |
| – | – | – | – | – | COc1ccc2cc([C@H](C)C(=O)O)ccc2c1 [NAPROXEN] | inhibition in vivo at 20 mg/kg [23]: 23.9% |

| SMILES | IC50 [1] | IC50 [2] | Emax [3] | Emax [4] | Ratio IC50 [20] | further results |
| --- | --- | --- | --- | --- | --- | --- |
| O=C(c1cccc2[nH]ccc12)N1CC[C@](O)(c2ccccc2)[C@H]2CCCC[C@H]21 | > 17000 nM | 0.62 nM | 100% | 64% | – | – |
| CN1CCC(C(=O)N2CC[C@](O)(c3ccccc3)[C@H]3CCCC[C@H]32)C1 (some centres not stated) | > 17000 nM | 5.9 nM | 102% | 6% | – | – |
| O=C(c1ccc2[nH]ccc2c1)N1CC[C@@](O)(c2ccccc2)[C@@H]2CCCC[C@@H]21 (racemic) | 1000 nM | 1.4 nM | 104% | 91% | 716 | – |
| O=C(c1cccc2[nH]ncc12)N1CC[C@@](O)(c2ccccc2)[C@@H]2CCCC[C@@H]21 (racemic) | > 17000 nM | 4 nM | 102% | 15% | > 4000 | clearance [21]: 70 mL/min/kg; fraction unbound [18]: 0.048; half-life [22]: 25.8 min |
